Assay [1] concerns DU-145. Description: Cell cycle arrest in human DU145 cells assessed as accumulation at S phase at 20 uM after 12 hrs by propidium iodide staining-based flow cytometric analysis (reference value: 44.93%). Format: functional. (In flow cytometry, cells or beads pass a laser one at a time.)
In assay [2] the test system is DU-145. Description: Cell cycle arrest in human DU145 cells assessed as accumulation at S phase at 15 uM after 12 hrs by propidium iodide staining-based flow cytometric analysis (reference value: 44.93%). Format: functional.
In assay [3] the test system is DU-145. Description: Cell cycle arrest in human DU145 cells assessed as accumulation at G2/M phase at 15 uM after 12 hrs by propidium iodide staining-based flow cytometric analysis (reference value: 10.97%). Format: functional.
Assay [4] concerns DU-145. In words: Cell cycle arrest in human DU145 cells assessed as accumulation at G0/G1 phase at 15 uM after 12 hrs by propidium iodide staining-based flow cytometric analysis (reference value: 40.91%). The assay is classed as functional.
The test system of assay [5] is DU-145. Description: Cell cycle arrest in human DU145 cells assessed as accumulation at G0/G1 phase at 20 uM after 12 hrs by propidium iodide staining-based flow cytometric analysis (reference value: 40.91%). Format: functional.
The test system of assay [6] is DU-145. In words: Induction of apoptosis in human DU145 cells assessed as chromosomal condensation at 5 to 20 uM after 48 hrs by DAPI staining-based fluorescence microscopic analysis. Format: functional, cell-based. The gist of the method: (§1)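 DU145 seeded 2 × 10⁴ per 60-mm plate, 24 h, then treated 48 h; PBS-washed twice, fixed 3.7% paraformaldehyde 10 min at room temperature, DAPI-stained 10 min at room temperature; nuclei scored for chromatin condensation and apoptotic bodies.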

The target in assay [7] is T1, Prostaglandin G/H synthase 2 (Ovis aries, UniProt P79208).
T1 sequence (P79208 whole entry): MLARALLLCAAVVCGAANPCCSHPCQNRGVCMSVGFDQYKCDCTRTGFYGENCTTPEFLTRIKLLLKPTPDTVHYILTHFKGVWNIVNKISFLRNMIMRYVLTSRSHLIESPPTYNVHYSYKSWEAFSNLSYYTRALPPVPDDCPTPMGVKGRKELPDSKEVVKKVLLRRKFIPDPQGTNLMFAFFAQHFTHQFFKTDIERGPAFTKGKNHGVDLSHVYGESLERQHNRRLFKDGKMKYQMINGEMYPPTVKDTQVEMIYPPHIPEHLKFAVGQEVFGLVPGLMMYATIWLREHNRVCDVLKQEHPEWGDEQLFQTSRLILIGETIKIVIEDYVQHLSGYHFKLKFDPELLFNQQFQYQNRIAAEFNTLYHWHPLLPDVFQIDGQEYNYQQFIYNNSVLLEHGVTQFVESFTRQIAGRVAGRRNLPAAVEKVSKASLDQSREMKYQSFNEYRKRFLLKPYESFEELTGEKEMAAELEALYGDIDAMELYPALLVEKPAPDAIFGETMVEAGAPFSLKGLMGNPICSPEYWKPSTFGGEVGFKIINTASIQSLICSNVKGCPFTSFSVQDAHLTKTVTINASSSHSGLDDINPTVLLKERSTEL
Description: Inhibition of ovine COX-2 assessed as using arachidonic acid as substrate preincubated for 5 mins prior to substrate addition measured […] by enzyme immunoassay.

The subject of assay [8] is PC-3. In words: Antiproliferative activity against human PC3 cells after 72 hrs by MTT assay. Particulars: PC-3, 72 h. Format: functional, cell-based. The gist of the method: (§2)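 Cells (PC3 and its PCDNA- and SKP2-transfected lines, DU145) grown in RPMI 1640 with 10% FBS; G418 added for transfected lines. Exponential cells seeded 1 × 10⁴/well, 24 h at 37 °C, then fresh medium with compounds at several concentrations for 72 h. MTT 1–3 h at 37 °C, dissolved in 4% HCl/96% isopropanol, absorbance 570 nm. Triplicate per concentration; IC50 from dose–response curves.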
In general terms: Formazan colour is commonly taken as a measure of viable cells.

For assay [9], the target named is T2, Prostaglandin G/H synthase 2 (Ovis aries) (UniProt P79208).
T2 sequence (whole entry): T1 sequence (P79208 whole entry)
Description: Inhibition of ovine COX-2 assessed as using arachidonic acid as substrate at 10 uM preincubated for 5 mins prior to substrate addition measured after 2 hrs by enzyme immunoassay relative to control. Particulars: in the assay text read “after 2 mins” for “after 2 hrs”. The gist of the method: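 Ovine COX-1 or COX-2 with heme in 0.1 M Tris-HCl pH 8.0, 5 mM EDTA, 2 mM phenol; compound (0.001–100 µM final, DMSO stocks) preincubated 5 min at 37 °C, then arachidonic acid added, stopped with 1 M HCl after 2 min. PGF2α (SnCl2 reduction) quantified by competitive EIA at 412 nm; % inhibition vs controls; mean of two determinations.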

In assay [10] the test system is DU-145. Description: Cell cycle arrest in human DU145 cells assessed as accumulation at G2/M phase at 5 uM after 12 hrs by propidium iodide staining-based flow cytometric analysis (reference value: 10.97%). Format: functional.
Assay [11] concerns DU-145. In words: Antiproliferative activity against human DU145 cells after 72 hrs by MTT assay. Particulars: DU-145, 72 h. Format: functional, cell-based. The gist of the method:
as §2

Assay [12] relates to PC-3. In words: Antiproliferative activity against human PC3 cells expressing PCDNA after 72 hrs by MTT assay. The assay is classed as functional, cell-based. Particulars: PC-3, 72 h. A digest of the protocol: as §2
For assay [13], the system named is DU-145. Description: Cell cycle arrest in human DU145 cells assessed as accumulation at G0/G1 phase after 12 hrs by propidium iodide staining-based flow cytometric analysis. The assay is classed as functional.
Assay [14] deals with DU-145. Description: Cell cycle arrest in human DU145 cells assessed as accumulation at S phase at 5 uM after 12 hrs by propidium iodide staining-based flow cytometric analysis (reference value: 44.93%). The assay is classed as functional.
In assay [15] the test system is DU-145. In words: Induction of apoptosis in human DU145 cells assessed as formation of apoptotic bodies at 5 to 20 uM after 48 hrs by DAPI staining-based fluorescence microscopic analysis. Format: functional, cell-based. A digest of the protocol: as §1
For assay [16], the system named is PC-3. Description: Antiproliferative activity against human PC3 cells expressing SKP2 after 72 hrs by MTT assay. Particulars: PC-3, 72 h. Format: functional, cell-based. A digest of the protocol:
as §2

Assay [17] deals with DU-145. Description: Cell cycle arrest in human DU145 cells assessed as accumulation at G2/M phase at 20 uM after 12 hrs by propidium iodide staining-based flow cytometric analysis (reference value: 10.97%). The assay is classed as functional.
Assay [18] concerns DU-145. In words: Cell cycle arrest in human DU145 cells assessed as accumulation at G0/G1 phase at 5 uM after 12 hrs by propidium iodide staining-based flow cytometric analysis (reference value: 40.91%). Format: functional.

Molecules are shown by their SMILES. Calls of active or inactive are those of the source. No cut-off for these calls is given here.

A word on the IC50: it is the midpoint of a concentration-inhibition curve. Usually inhibition stands for the change of the read-out against control, counted positive when it falls.

As for `COC1(C)OC(=O)C(c2ccccc2Cl)=C1c1ccc(S(C)(=O)=O)cc1` (stereo not drawn), the Activity in the assay on DU-145 [1] was 27.26%; in the assay on DU-145 [2], 29.17%; in the assay with DU-145 [3] it was 7.53%; with DU-145 [4], 60%; in the assay on DU-145 [5], 64.51%; in the assay with DU-145 [10], 10.97%. Further, the Activity result was “Dose-dependent effect” in the assay with DU-145 [13], 43.24% with DU-145 [14], 6.28% in the assay on DU-145 [17] and 42.22% in the assay with DU-145 [18]. Also, the outcome with DU-145 [6] and in the assay with DU-145 [15] was Active. Besides, the IC50 in assay [7] is 12.1 µM; with PC-3 [8], 20 µM; in the assay with DU-145 [11], 25 µM; in the assay with PC-3 [12] it was 5.17 µM; with PC-3 [16], 5.09 µM. Moreover, the inhibition in [9] was 43.3%.

The values above are taken from ChEMBL document CHEMBL2401696, “Stereoselective synthesis and anti-proliferative effects on prostate cancer evaluation of 5-substituted-3,4-diphenylfuran-2-ones” (Eur J Med Chem, 2013).
